Values after ≈ are worked out from the molar mass of the structure shown.
Key:
[1] = target: Chitin synthase 1 (Candida albicans) (UniProt P23316); assay: (§1) Concentration at which chitin synthetase is inhibited by 50%
Method in brief: (§2)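 Mixed membrane (particulate) fraction from C. albicans H-317 was the enzyme source. Chitin synthetase activity was measured with and without polyoxin compounds as incorporation of N-acetylglucosamine into chitin. ID50 is the concentration giving 50% inhibition.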

[2] = tested on: Candida albicans; assay: Percent inhibition of transport of (Leu)2 into Candida albicans H-317; type: functional; parameters: concentration or dose not given beside the values
Method in brief: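 H-317 cells grown in yeast nitrogen base with isoleucine (0.5%) as nitrogen source, harvested at 8×10^6 cells/mL, and washed. Cells in 2% glucose were warmed 10 min at 37 °C, then mixed with pH 5.5 citrate (10 mM)-KH2PO4 (10 mM) buffer containing labeled dileucine (5.6×10^-5 M, 44 μCi/μmol). Analogue was present at 10-fold molar excess. Samples were filtered at 0-4 min and counted; uptake rate was expressed as nmol/mg dry weight/min.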

[3] = tested on: Candida albicans; assay: Minimum inhibitory concentration against the growth of Candida albicans 124 NIK strain; type: functional
Method in brief: (§3)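 Cells grown in yeast nitrogen base with ammonium sulfate (0.5%) as nitrogen source, 24-48 h at 37 °C. MIC is the lowest drug concentration producing 5% morphologically aberrant cells, scored by microscopy.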

[4] = tested on: Candida albicans; assay: Minimum inhibitory concentration against the growth of Candida albicans 124 strain; type: functional; method in brief: as §3
[5] = tested on: Candida albicans; assay: Minimum inhibitory concentration against the growth of Candida albicans H-317 strain; type: functional; method in brief: as §3
[6] = tested on: Candida albicans; assay: Percent inhibition of transport of (Met)3 into Candida albicans H-317; type: functional; parameters: concentration or dose not given beside the values
Method in brief: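 H-317 cells grown in yeast nitrogen base with isoleucine (0.5%) as nitrogen source, washed, and prewarmed 10 min at 37 °C in 2% glucose. Cells were mixed with pH 3.5 citrate (10 mM)-KH2PO4 (10 mM) buffer containing labeled trimethionine (2.9×10^-5 M, 1 μCi/μmol). Analogue was added at 10-fold molar excess. Filtered samples were taken at 0, 1, 2, 3 and 4 min and counted by scintillation; rate was expressed as nmol/mg dry cells/min.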

[7] = target: Chitin synthase 1 (Candida albicans) (UniProt P23316); assay: as §1; type: functional; method in brief: as §2
[8] = tested on: Candida albicans; assay: Compound was tested for hydrolysis by Candida albicans H-317 extract; (+) Indicates compound was hydrolyzed by C. albicans H-317 extract; type: functional
Method in brief: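 Cell extract of C. albicans H-317 (100 μL at 200 μg protein/mL) incubated at 37 °C with polyoxin compound (100 μL of 1 μg/mL) plus 300 μL water. Hydrolysis monitored by reversed-phase HPLC, absorbance at 254 nm.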

[9] = Candida albicans, read-out: MIC

Sequence of Chitin synthase 1 (Candida albicans) (P23316 whole entry, looked up): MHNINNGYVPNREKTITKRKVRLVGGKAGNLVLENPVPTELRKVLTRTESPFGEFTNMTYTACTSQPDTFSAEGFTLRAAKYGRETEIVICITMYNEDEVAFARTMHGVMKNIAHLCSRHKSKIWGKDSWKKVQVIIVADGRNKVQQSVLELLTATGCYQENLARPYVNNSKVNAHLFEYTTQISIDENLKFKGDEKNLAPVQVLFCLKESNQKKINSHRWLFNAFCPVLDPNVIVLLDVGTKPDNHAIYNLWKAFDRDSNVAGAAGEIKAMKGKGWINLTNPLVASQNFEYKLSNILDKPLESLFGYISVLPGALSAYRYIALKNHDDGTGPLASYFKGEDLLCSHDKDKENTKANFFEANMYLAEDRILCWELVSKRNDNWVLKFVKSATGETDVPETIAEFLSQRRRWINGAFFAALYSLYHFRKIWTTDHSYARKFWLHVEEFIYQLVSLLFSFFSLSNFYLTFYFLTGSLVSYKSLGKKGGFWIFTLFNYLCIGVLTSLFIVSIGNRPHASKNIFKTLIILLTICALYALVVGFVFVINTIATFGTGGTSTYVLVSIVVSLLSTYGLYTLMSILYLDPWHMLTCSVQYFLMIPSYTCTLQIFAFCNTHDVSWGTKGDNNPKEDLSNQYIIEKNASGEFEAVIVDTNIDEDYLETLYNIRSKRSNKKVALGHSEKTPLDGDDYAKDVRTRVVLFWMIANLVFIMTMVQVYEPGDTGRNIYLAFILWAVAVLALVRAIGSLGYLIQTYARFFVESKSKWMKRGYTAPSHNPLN

SMILES: CCCCCCC(N)C(=O)NC(C(=O)O)[C@H]1O[C@@H](n2ccc(=O)[nH]c2=O)[C@H](O)[C@@H]1O (stereo in doubt; 3b) [listing 1 of 2 here]
- ID50 [1]: > 50 µg/mL

SMILES: CCCCCCCCCCCCCCC(N)C(=O)NC(C(=O)O)[C@H]1O[C@@H](n2ccc(=O)[nH]c2=O)[C@H](O)[C@@H]1O (stereo in doubt; 5a) [listing 1 of 2 here]
- Inhibition [2]: 56%

SMILES: NC(C(=O)O)[C@H]1O[C@@H](n2ccc(=O)[nH]c2=O)[C@H](O)[C@@H]1O (stereo partly drawn)
- MIC [3, 9]: > 640 µg/mL
- MIC [4, 9]: > 640 µg/mL
- MIC [5, 9]: > 640 µg/mL
- Inhibition [6]: 3%
- ID50 [7]: > 100 µg/mL

SMILES: NC(=O)OCC(O)C(O)C(N)C(=O)NC(C(=O)O)[C@H]1O[C@@H](n2cc(C(=O)O)c(=O)[nH]c2=O)[C@H](O)[C@@H]1O (stereo partly drawn)
- MIC [3, 9]: 320 µg/mL (≈ 614 µM)
- MIC [4, 9]: 320 µg/mL (≈ 614 µM)
- MIC [5, 9]: 640 µg/mL (≈ 1230 µM)
- Inhibition [2]: 5%
- Inhibition [6]: 10%
- ID50 [1]: 2 µg/mL (≈ 3.84 µM)

SMILES: CCCCCCCCCCC(N)C(=O)NC(C(=O)O)[C@H]1O[C@@H](n2ccc(=O)[nH]c2=O)[C@H](O)[C@@H]1O (stereo partly drawn)
- MIC [3, 9]: 80 µg/mL (≈ 165 µM)
- MIC [4, 9]: 40 µg/mL (≈ 82.6 µM)
- MIC [5, 9]: 80 µg/mL (≈ 165 µM)
- Inhibition [2]: 87%
- Inhibition [6]: 0%
- ID50 [1]: 0.3 µg/mL (≈ 0.619 µM)

SMILES: CCCCCCCCCCCCCCC(N)C(=O)NC(C(=O)O)[C@H]1O[C@@H](n2ccc(=O)[nH]c2=O)[C@H](O)[C@@H]1O (stereo in doubt; 5a) [listing 2 of 2 here]
- ID50 [1]: > 100 µg/mL

SMILES: CCCCCCC(N)C(=O)NC(C(=O)O)[C@H]1O[C@@H](n2ccc(=O)[nH]c2=O)[C@H](O)[C@@H]1O (stereo in doubt; 3a) [listing 1 of 2 here]
- Hydrolysis [8]: (+)
- ID50 [1]: 2 µg/mL (≈ 4.67 µM)

SMILES: CCCCCCC(N)C(=O)NC(C(=O)O)[C@H]1O[C@@H](n2ccc(=O)[nH]c2=O)[C@H](O)[C@@H]1O (stereo in doubt; 3a) [listing 2 of 2 here]
- MIC [3, 9]: 640 µg/mL (≈ 1490 µM)
- MIC [4]: 80 µg/mL (≈ 187 µM)
- MIC [5, 9]: 160 µg/mL (≈ 373 µM)
- Inhibition [2]: 71%
- Inhibition [6]: 6%

SMILES: CCCCCCCCCCCCCCC(N)C(=O)NC(C(=O)O)[C@H]1O[C@@H](n2ccc(=O)[nH]c2=O)[C@H](O)[C@@H]1O (stereo in doubt; 5b) [listing 1 of 2 here]
- MIC [3, 9]: > 320 µg/mL
- MIC [4, 9]: > 320 µg/mL
- MIC [5, 9]: > 320 µg/mL
- Inhibition [2]: 83%
- Inhibition [6]: 10%

SMILES: CCCCCCC(N)C(=O)NC(C(=O)O)[C@H]1O[C@@H](n2ccc(=O)[nH]c2=O)[C@H](O)[C@@H]1O (stereo in doubt; 3b) [listing 2 of 2 here]
- MIC [3]: >320 µg/mL
- MIC [4]: >320 µg/mL
- MIC [5]: >320 µg/mL
- Inhibition [2]: 14%
- Inhibition [6]: 10%

SMILES: CCCCCCCCCCCCCCC(N)C(=O)NC(C(=O)O)[C@H]1O[C@@H](n2ccc(=O)[nH]c2=O)[C@H](O)[C@@H]1O (stereo in doubt; 5b) [listing 2 of 2 here]
- ID50 [1]: 10 µg/mL (≈ 18.5 µM)
